Experimental data: ChEMBL document CHEMBL4689842, “EUbOPEN Chemogenomics Library wave 1” (2021)

System: HEK-293T
Experiment: Multiplex assay against HEK293T;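 as to Population Tubulin-Different-Phenotype (%): share of the cells with healthy nuclei that show this phenotype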
Assay type: toxicity, cell-based
Settings: human
In short: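 Hoechst33342, BioTracker Green Microtubule Cytoskeleton Dye, MitoTracker Red and Annexin V Alexa Fluor 680 were added to live cells at seeding, and imaging on a CQ1 microscope at 37°C and 5% CO2 followed compound addition. Gating by CellPathfinder machine learning separated cells into Hoechst high-intensity objects or normal cells, then normal cells into healthy, pyknosed or fragmented nuclei, then pyknosed cells into mitotic or apoptotic. Per cents of healthy-nucleus cells are reported for the tubulin, mitochondrial-mass and membrane-permeability phenotypes.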

[1] = 12 h, 1 µM, compound concentration 1 uM, replicate 1
[2] = 12 h, 1 µM, compound concentration 1 uM, replicate 2
[3] = 12 h, 10 µM, compound concentration 10 uM, replicate 1
[4] = 12 h, 10 µM, compound concentration 10 uM, replicate 2
[5] = 24 h, 1 µM, compound concentration 1 uM, replicate 1
[6] = 24 h, 1 µM, compound concentration 1 uM, replicate 2
[7] = 24 h, 10 µM, compound concentration 10 uM, replicate 1
[8] = 24 h, 10 µM, compound concentration 10 uM, replicate 2

SMILES: COC(=N)c1nc2ccc3ncnc(Nc4ccc(OC)cc4F)c3c2s1
- Population Apoptotic (%) [1]: 15%
- Population Fragmented Nuclei (%) [1]: 16%
- Population Healthy Nuclei (%) [1]: 53%
- Population Hoechst High Intensity Objects (%) [1]: 21%
- Population Membrane Permeable-Phenotype (%) [1]: 3%
- Population Mitochondria Different-Phenotype (%) [1]: 12%
- Population Mitotic Cells (%) [1]: 84%
- Population Normal (%) [1]: 78%
- Population Pyknosed Nuclei (%) [1]: 29%
- Population Tubulin-Different-Phenotype (%) [1]: 5%
- Total Cell Count [1]: 546
- Population Apoptotic (%) [2]: 24%
- Population Fragmented Nuclei (%) [2]: 4%
- Population Healthy Nuclei (%) [2]: 87%
- Population Hoechst High Intensity Objects (%) [2]: 5%
- Population Membrane Permeable-Phenotype (%) [2]: 0%
- Population Mitochondria Different-Phenotype (%) [2]: 21%
- Population Mitotic Cells (%) [2]: 75%
- Population Normal (%) [2]: 94%
- Population Pyknosed Nuclei (%) [2]: 7%
- Population Tubulin-Different-Phenotype (%) [2]: 9%
- Total Cell Count [2]: 1072
- Population Apoptotic (%) [3]: 19%
- Population Fragmented Nuclei (%) [3]: 10%
- Population Healthy Nuclei (%) [3]: 66%
- Population Hoechst High Intensity Objects (%) [3]: 10%
- Population Mitochondria Different-Phenotype (%) [3]: 6%
- Population Mitotic Cells (%) [3]: 80%
- Population Normal (%) [3]: 89%
- Population Pyknosed Nuclei (%) [3]: 22%
- Population Tubulin-Different-Phenotype (%) [3]: 4%
- Total Cell Count [3]: 552
- Population Apoptotic (%) [4]: 4%
- Population Fragmented Nuclei (%) [4]: 6%
- Population Healthy Nuclei (%) [4]: 88%
- Population Hoechst High Intensity Objects (%) [4]: 3%
- Population Membrane Permeable-Phenotype (%) [4]: 2%
- Population Mitochondria Different-Phenotype (%) [4]: 8%
- Population Mitotic Cells (%) [4]: 95%
- Population Normal (%) [4]: 96%
- Population Pyknosed Nuclei (%) [4]: 5%
- Population Tubulin-Different-Phenotype (%) [4]: 6%
- Total Cell Count [4]: 1236
- Population Apoptotic (%) [5]: 19%
- Population Fragmented Nuclei (%) [5]: 14%
- Population Healthy Nuclei (%) [5]: 71%
- Population Hoechst High Intensity Objects (%) [5]: 11%
- Population Membrane Permeable-Phenotype (%) [5]: 3%
- Population Mitochondria Different-Phenotype (%) [5]: 7%
- Population Mitotic Cells (%) [5]: 80%
- Population Normal (%) [5]: 88%
- Population Pyknosed Nuclei (%) [5]: 13%
- Population Tubulin-Different-Phenotype (%) [5]: 12%
- Total Cell Count [5]: 573
- Population Apoptotic (%) [6]: 17%
- Population Healthy Nuclei (%) [6]: 82%
- Population Hoechst High Intensity Objects (%) [6]: 5%
- Population Mitochondria Different-Phenotype (%) [6]: 4%
- Population Mitotic Cells (%) [6]: 82%
- Population Normal (%) [6]: 94%
- Population Pyknosed Nuclei (%) [6]: 2%
- Population Tubulin-Different-Phenotype (%) [6]: 19%
- Total Cell Count [6]: 1668
- Population Apoptotic (%) [7]: 16%
- Population Fragmented Nuclei (%) [7]: 9%
- Population Healthy Nuclei (%) [7]: 82%
- Population Hoechst High Intensity Objects (%) [7]: 8%
- Population Membrane Permeable-Phenotype (%) [7]: 7%
- Population Mitochondria Different-Phenotype (%) [7]: 2%
- Population Mitotic Cells (%) [7]: 83%
- Population Normal (%) [7]: 91%
- Population Pyknosed Nuclei (%) [7]: 8%
- Population Tubulin-Different-Phenotype (%) [7]: 8%
- Total Cell Count [7]: 657
- Population Apoptotic (%) [8]: 4%
- Population Fragmented Nuclei (%) [8]: 20%
- Population Healthy Nuclei (%) [8]: 77%
- Population Hoechst High Intensity Objects (%) [8]: 3%
- Population Membrane Permeable-Phenotype (%) [8]: 4%
- Population Mitotic Cells (%) [8]: 95%
- Population Normal (%) [8]: 96%
- Population Pyknosed Nuclei (%) [8]: 2%
- Population Tubulin-Different-Phenotype (%) [8]: 5%
- Total Cell Count [8]: 2058
